Active and inactive are the calls of the source. The calls are words filed in the database; no cut-off is given here.
Assays:
A549 = experiment: Antiproliferative activity against human A549 cells after 3 days by MTS assay; format: functional, cell-based; settings: A549, 72 h
CCRF-CEM [1] = experiment: Inhibition of DNA synthesis in human CCRF-CEM cells assessed as DNA synthesis level at 5 times IC50 concentration after 24 hrs by BrdU incorporation assay (reference value: 43.39%); format: functional; design: scale not given: the % may be the effect or the level left
CCRF-CEM [2] = experiment: Inhibition of mitosis in human CCRF-CEM cells assessed Ser10 H3 phosphorylation positive cells at IC50 concentration after 24 hrs by flow cytometry relative to total cell population (reference value: 1.36%); format: functional; design: scale not given: the % may be the effect or the level left
[3] = Cytotoxicity against human Hep2 cells assessed as reduction in cell viability after 3 days by CellTiter-Glo assay; format: cell-based; settings: HEp-2 cells
CCRF-CEM [4] = experiment: Induction of cell cycle arrest in human CCRF-CEM cells assessed as accumulation at subG1 phase at 5 times IC50 concentration after 24 hrs by propidium iodide-staining based flow cytometry (reference value: 3.45%); format: functional
K562 = experiment: Antiproliferative activity against human K562 cells after 3 days by MTS assay; format: functional, cell-based; settings: K562, 72 h
HeLa S3 = experiment: Antiproliferative activity against human HeLaS3 cells after 72 hrs by XTT assay; format: functional, cell-based; settings: HeLa S3, 72 h
[5] = Chemical stability of the compound assessed as compound remaining after 120 mins relative to control; format: physicochemical; settings: read-out: Stability
[6] = Effective permeability of the compound at 20 umol/L by PAMPA; format: ADME; settings: 20 µM
Hepatitis C virus [7] = experiment: Antiviral activity against Hepatitis C virus genotype 1b infected in human Huh-luc replicon cells after 3 days by luciferase assay; format: functional, organism-based, Hepacivirus hominis; settings: subtype 1b, 72 h
[8] = Stability in human plasma assessed as compound remaining at 3.3 umol/L after 120 mins by RF-MS analysis relative to control; format: ADME, cell-free; settings: read-out: Stability
[9] = Stability in human plasma assessed as compound remaining at 3.3 umol/L after 60 mins by RF-MS analysis relative to control; format: ADME, cell-free; settings: read-out: Stability
Adenosine kinase [10] = molecular target: T1, Adenosine kinase (Homo sapiens, UniProt P55263); experiment: Inhibition of recombinant human ADK using [3H]-adenosine as substrate after 20 mins by TLC scanner-based analysis relative to control
T1 sequence (P55263 whole entry): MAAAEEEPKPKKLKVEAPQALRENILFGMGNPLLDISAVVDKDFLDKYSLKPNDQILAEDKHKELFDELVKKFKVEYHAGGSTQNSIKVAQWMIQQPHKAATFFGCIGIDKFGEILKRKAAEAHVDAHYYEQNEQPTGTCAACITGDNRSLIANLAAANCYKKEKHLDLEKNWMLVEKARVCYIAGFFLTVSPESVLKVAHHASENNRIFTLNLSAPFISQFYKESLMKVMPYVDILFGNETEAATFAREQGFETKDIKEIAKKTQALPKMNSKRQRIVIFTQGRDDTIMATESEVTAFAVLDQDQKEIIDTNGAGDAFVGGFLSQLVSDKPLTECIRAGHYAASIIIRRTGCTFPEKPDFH
How it was run: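 ADK inhibition: 50 μM adenosine substrate with 10 μM test compound and 97 ng enzyme, 20 min at 37 °C.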

[11] = Stability in human plasma assessed as compound remaining at 3.3 umol/L after 30 mins by RF-MS analysis relative to control; format: ADME, cell-free; settings: read-out: Stability
[12] = Chemical stability of the compound assessed as compound remaining after 60 mins relative to control; format: physicochemical; settings: read-out: Stability
U2OS = experiment: Antiproliferative activity against human U2OS cells after 3 days by MTS assay; format: functional, cell-based; settings: 72 h
MRC5 = experiment: Antiproliferative activity against human MRC5 cells after 3 days by MTS assay; settings: MRC5, 72 h
HepG2 = experiment: Antiproliferative activity against human HepG2 cells after 72 hrs by XTT assay; format: functional, cell-based; settings: HepG2, 72 h
CCRF-CEM [13] = experiment: Antiproliferative activity against human CCRF-CEM cells after 3 days by MTS assay; format: functional, cell-based; settings: 72 h
CCRF-CEM [14] = experiment: Induction of cell cycle arrest in human CCRF-CEM cells assessed as accumulation at G2/M phase at 5 times IC50 concentration after 24 hrs by propidium iodide-staining based flow cytometry (reference value: 19.22%); format: functional
[15] = Antiproliferative activity against human K562-TAX cells after 3 days by MTS assay; format: functional, cell-based; settings: 72 h
CCRF-CEM [16] = experiment: Inhibition of DNA synthesis in human CCRF-CEM cells assessed as DNA synthesis level at IC50 concentration after 24 hrs by BrdU incorporation assay (reference value: 43.39%); format: functional; design: scale not given: the % may be the effect or the level left
[17] = Metabolic stability in human liver microsomes assessed as compound remaining at 5 umol/L after 30 mins relative to control; format: ADME, Microsome; settings: read-out: Stability
How it was run: (§1)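 Human microsomal fraction; percent compound remaining over time.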

CCRF-CEM [18] = experiment: Induction of cell cycle arrest in human CCRF-CEM cells assessed as accumulation at subG1 phase at IC50 concentration after 24 hrs by propidium iodide-staining based flow cytometry (reference value: 3.45%); format: functional
[19] = Stability in human plasma assessed as compound remaining at 3.3 umol/L after 15 mins by RF-MS analysis relative to control; format: ADME, cell-free; settings: read-out: Stability
[20] = Mitochondrial toxicity in human OCI-AML2 cells assessed as reduction in oxidative phosphorylation-based viability after 72 hrs by CellTiterGlo assay; format: cell-based
How it was run: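 OCI-AML2 leukemia cells, which rely on mitochondrial OXPHOS, treated for 3 days in a survival assay; IC50 reported.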

dengue virus type 2 = experiment: Antiviral activity against Dengue virus 2 Thailand/16681/84 infected in African green monkey Vero cells assessed as inhibition of virus replication incubated for 3 days by fluorescence microscopy; format: functional, organism-based
CCRF-CEM [21] = experiment: Inhibition of RNA synthesis in human CCRF-CEM cells assessed as RNA synthesis level at IC50 concentration after 24 hrs by BrU incorporation assay (reference value: 49.89%); format: functional; design: scale not given: the % may be the effect or the level left
[22] = Metabolic stability in human liver microsomes assessed as compound remaining at 5 umol/L after 60 mins relative to control; format: ADME, Microsome; settings: read-out: Stability; how it was run: as §1
HL-60 = experiment: Antiproliferative activity against human HL60 cells after 72 hrs by XTT assay; format: functional, cell-based; settings: HL-60, 72 h
CCRF-CEM [23] = experiment: Inhibition of mitosis in human CCRF-CEM cells assessed Ser10 H3 phosphorylation positive cells at 5 times IC50 concentration after 24 hrs by flow cytometry relative to total cell population (reference value: 1.36%); format: functional; design: scale not given: the % may be the effect or the level left
CCRF-CEM [24] = experiment: Induction of cell cycle arrest in human CCRF-CEM cells assessed as accumulation at G2/M phase at IC50 concentration after 24 hrs by propidium iodide-staining based flow cytometry (reference value: 19.22%); format: functional
Adenosine kinase [25] = molecular target: T1, Adenosine kinase; experiment: Substrate activity at recombinant human ADK assessed as compound phosphorylation at 50 uM after 20 mins in presence of [3H]-adenosine by UPLC; format: ADME
[26] = Metabolic stability in human liver microsomes assessed as compound remaining at 5 umol/L after 15 mins relative to control; format: ADME, Microsome; settings: read-out: Stability; how it was run: as §1
Human alphaherpesvirus 1 = experiment: Antiviral activity against human herpesvirus 1 HF infected in African green monkey Vero cells assessed as inhibited virus-induced cytopathic effect incubated for 3 days by XTT assay; format: functional, organism-based
HCT-116 [27] = experiment: Antiproliferative activity against p53 gene knocked out human HCT116 cells after 3 days by MTS assay; format: functional, cell-based; settings: HCT-116, 72 h
CCRF-CEM [28] = experiment: Induction of cell cycle arrest in human CCRF-CEM cells assessed as accumulation at S phase at 5 times IC50 concentration after 24 hrs by propidium iodide-staining based flow cytometry (reference value: 41.08%); format: functional
CCRF-CEM [29] = experiment: Inhibition of RNA synthesis in human CCRF-CEM cells assessed as RNA synthesis level at 5 times IC50 concentration after 24 hrs by BrU incorporation assay (reference value: 49.89%); format: functional; design: scale not given: the % may be the effect or the level left
BJ = experiment: Antiproliferative activity against human BJ cells after 3 days by MTS assay; settings: 72 h
Hepatitis C virus [30] = experiment: Antiviral activity against Hepatitis C virus genotype 2a infected in human Huh-luc replicon cells after 3 days by luciferase assay; format: functional, organism-based, Hepacivirus hominis; settings: subtype 2a, 72 h
[31] = Protein binding in human plasma; format: ADME, cell-free; settings: read-out: PPB (converted)
[32] = Chemical stability of the compound assessed as compound remaining after 15 mins relative to control; format: physicochemical; settings: read-out: Stability
[33] = Chemical stability of the compound assessed as compound remaining after 30 mins relative to control; format: physicochemical; settings: read-out: Stability
Influenza A virus = experiment: Antiviral activity against Influenza A virus (A/Mexico/4108/2009(H1N1)) infected in MDCK cells assessed as inhibited virus-induced cytopathic effect incubated for 2 days by XTT assay; format: functional, organism-based
CCRF-CEM [34] = experiment: Induction of cell cycle arrest in human CCRF-CEM cells assessed as accumulation at S phase at IC50 concentration after 24 hrs by propidium iodide-staining based flow cytometry (reference value: 41.08%); format: functional
Coxsackievirus B3 = experiment: Antiviral activity against Human coxsackie B3 Nancy infected in human HeLa cells assessed as inhibited virus-induced cytopathic effect incubated for 2 days by XTT assay; format: functional, organism-based
HCT-116 [35] = experiment: Antiproliferative activity against human HCT116 cells after 3 days by MTS assay; format: functional, cell-based; settings: HCT-116, 72 h
[36] = Antiproliferative activity against human CEM-DNR-bulk cells after 3 days by MTS assay; settings: 72 h
Human orthopneumovirus = experiment: Antiviral activity against Human respiratory syncytial virus A2 infected in Hep2 cells assessed as reduction in virus-induced cytopathic effect incubated for 4 days by CellTiter-Glo viability reagent based assay; format: functional, organism-based
CCRF-CEM [37] = experiment: Induction of cell cycle arrest in human CCRF-CEM cells assessed as accumulation at G0/G1 phase at IC50 concentration after 24 hrs by propidium iodide-staining based flow cytometry (reference value: 39.70%); format: functional
CCRF-CEM [38] = experiment: Induction of cell cycle arrest in human CCRF-CEM cells assessed as accumulation at G0/G1 phase at 5 times IC50 concentration after 24 hrs by propidium iodide-staining based flow cytometry (reference value: 39.70%); format: functional

## CSc1ncnc2c1c1c(ccn1C)n2[C@@H]1O[C@H](CO)[C@@H](O)[C@H]1O
A549
  IC50: > 50000 nM
CCRF-CEM [1]
  Activity: 7.8%
CCRF-CEM [2]
  Activity: 0.33%
[3]
  CC50 at 72 h: > 44400 nM
CCRF-CEM [4]
  Activity: 12.67%
K562
  IC50: 390 nM
HeLa S3
  IC50: 1360 nM
[5]
  remaining at 2 h: 97%
[6]
  log(permeability): -5.69
Hepatitis C virus [7]
  EC50: 40 nM
[8]
  remaining at 2 h, 3.3 µM: 98%
[9]
  remaining at 1 h, 3.3 µM: 98%
Adenosine kinase [10]
  IC50: > 10000 nM
[11]
  remaining at 0.5 h, 3.3 µM: 99%
[12]
  remaining at 1 h: 98%
U2OS
  IC50: 1410 nM
MRC5
  IC50: > 50000 nM
HepG2
  IC50: 1530 nM
CCRF-CEM [13]
  IC50: 340 nM
CCRF-CEM [14]
  Activity: 16.52%
[15]
  IC50: 50000 nM
CCRF-CEM [16]
  Activity: 30.41%
[17]
  remaining at 0.5 h, 5 µM: 99%
CCRF-CEM [18]
  Activity: 5.61%
[19]
  remaining at 0.25 h, 3.3 µM: 100%
[20]
  IC50 at 72 h: 160 nM
Dengue virus type 2
  Activity: inactive
CCRF-CEM [21]
  Activity: 21.43%
[22]
  remaining at 1 h, 5 µM: 97%
HL-60
  IC50: 580 nM
CCRF-CEM [23]
  Activity: 1.49%
CCRF-CEM [24]
  Activity: 17.36%
Adenosine kinase [25]
  Activity: 33%
[26]
  remaining at 0.25 h, 5 µM: 99%
Human alphaherpesvirus 1
  Activity: inactive
HCT-116 [27]
  IC50: 380 nM
CCRF-CEM [28]
  Activity: 42.94%
CCRF-CEM [29]
  Activity: 3.56%
BJ
  IC50: 5160 nM
Hepatitis C virus [30]
  EC50: 130 nM
[31]
  fraction unbound: 0.11
[32]
  remaining at 0.25 h: 100%
[33]
  remaining at 0.5 h: 99%
Influenza A virus
  Activity: inactive
CCRF-CEM [34]
  Activity: 56.36%
Coxsackievirus B3
  Activity: inactive
HCT-116 [35]
  IC50: 300 nM
[36]
  IC50: > 50000 nM
Human orthopneumovirus
  Activity: inactive
CCRF-CEM [37]
  Activity: 26.28%
CCRF-CEM [38]
  Activity: 40.55%

## COc1ncnc2c1c1occc1n2[C@@H]1O[C@H](CO)[C@@H](O)[C@H]1O
A549
  IC50: 1930 nM
CCRF-CEM [1]
  Activity: 52.74%
CCRF-CEM [2]
  Activity: 0.56%
[3]
  CC50 at 72 h: > 44400 nM
CCRF-CEM [4]
  Activity: 6.82%
K562
  IC50: 320 nM
HeLa S3
  IC50: 2310 nM
Hepatitis C virus [7]
  EC50: 380 nM
Adenosine kinase [10]
  IC50: > 10000 nM
U2OS
  IC50: 430 nM
MRC5
  IC50: 13400 nM
HepG2
  IC50: 2410 nM
CCRF-CEM [13]
  IC50: 180 nM
CCRF-CEM [14]
  Activity: 14.07%
[15]
  IC50: 300 nM
CCRF-CEM [16]
  Activity: 42.65%
CCRF-CEM [18]
  Activity: 4.23%
Dengue virus type 2
  Activity: inactive
CCRF-CEM [21]
  Activity: 25.36%
HL-60
  IC50: 700 nM
CCRF-CEM [23]
  Activity: 0.58%
CCRF-CEM [24]
  Activity: 16.65%
Adenosine kinase [25]
  Activity: 35%
Human alphaherpesvirus 1
  Activity: inactive
HCT-116 [27]
  IC50: 300 nM
CCRF-CEM [28]
  Activity: 65.39%
CCRF-CEM [29]
  Activity: 4.3%
BJ
  IC50: 1090 nM
Hepatitis C virus [30]
  EC50: 290 nM
Influenza A virus
  Activity: inactive
CCRF-CEM [34]
  Activity: 41.82%
Coxsackievirus B3
  Activity: inactive
HCT-116 [35]
  IC50: 280 nM
[36]
  IC50: 3120 nM
Human orthopneumovirus
  Activity: inactive
CCRF-CEM [37]
  Activity: 41.52%
CCRF-CEM [38]
  Activity: 20.54%
